Data set [1] deals with Rattus norvegicus. Briefly: AUC (0 to infinity) in Sprague-Dawley rat at 10 mg/kg, po by HPLC/MS analysis. It counts as ADME, organism-based. Also on record: dose 10 mg/kg, time infinity, route oral. Conditions: in vivo. In short, it runs like this: (§1)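 Sprague-Dawley rats given a single oral dose of 10 mg/kg; plasma exposure (AUC), half-life and oral bioavailability derived.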

Data set [2] in a line: Half life in Sprague-Dawley rat at 10 mg/kg, po by HPLC/MS analysis. It counts as ADME, organism-based. The following applies: in vivo. In short, it runs like this:
as §1

Data set [3] addresses T1, Mitogen-activated protein kinase kinase kinase 20 (Homo sapiens, UniProt Q9NYL2). In words: Inhibition of N-terminal GST-tagged recombinant human full-length ZAK expressed in baculovirus infected Sf9 insect cells using MBP as substrate after 30 mins by ADP-Glo assay. In short, it runs like this: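 ZAK activity by ADP-Glo luminescence with MBP as substrate, ATP and serially diluted compound. Reaction started by adding ATP and run 30 min at room temperature. ADP-Glo reagent was added to stop it (40 min), then detection reagent for 30 min before reading luminescence. Curves fitted; each experiment repeated at least 3 times.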
Target sequence in this assay (Q9NYL2 whole entry): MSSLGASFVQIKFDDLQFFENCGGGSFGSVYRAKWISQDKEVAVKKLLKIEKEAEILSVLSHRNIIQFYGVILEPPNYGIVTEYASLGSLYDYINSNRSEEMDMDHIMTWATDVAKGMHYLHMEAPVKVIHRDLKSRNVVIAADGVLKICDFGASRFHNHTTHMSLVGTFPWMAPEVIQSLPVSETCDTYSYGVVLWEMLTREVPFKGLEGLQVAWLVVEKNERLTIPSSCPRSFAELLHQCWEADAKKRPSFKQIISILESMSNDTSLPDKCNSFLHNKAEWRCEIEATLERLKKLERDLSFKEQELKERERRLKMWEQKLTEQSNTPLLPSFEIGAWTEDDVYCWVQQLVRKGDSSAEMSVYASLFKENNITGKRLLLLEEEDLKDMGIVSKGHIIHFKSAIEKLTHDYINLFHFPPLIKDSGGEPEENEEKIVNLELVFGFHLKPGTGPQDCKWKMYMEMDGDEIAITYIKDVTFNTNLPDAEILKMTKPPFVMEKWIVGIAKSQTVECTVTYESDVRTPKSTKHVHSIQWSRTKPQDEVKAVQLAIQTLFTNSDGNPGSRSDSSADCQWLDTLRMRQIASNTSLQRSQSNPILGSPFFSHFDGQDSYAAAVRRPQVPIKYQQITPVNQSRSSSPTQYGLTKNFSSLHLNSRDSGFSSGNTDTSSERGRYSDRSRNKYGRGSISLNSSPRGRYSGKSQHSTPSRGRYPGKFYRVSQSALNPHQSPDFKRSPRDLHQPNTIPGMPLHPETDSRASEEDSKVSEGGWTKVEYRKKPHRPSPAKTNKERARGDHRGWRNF

The target of data set [4] is Serine/threonine-protein kinase B-raf (Homo sapiens, UniProt P15056). Briefly: Inhibition of wild type GST-tagged recombinant human full-length B-RAF expressed in baculovirus expression system using Ser/Thr3 as substrate after 1 hr by FRET-based Z'-Lyte assay. In short, it runs like this:
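Z'-Lyte FRET assay with Ser/Thr3 peptide in kinase buffer; the final reaction held 0.002 ng B-Raf for wild type. Incubated 1 h at room temperature, then 1 h development to cleave nonphosphorylated peptide, then stop reagent. Means of 3 independent experiments.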

Data set [5] addresses T1, Mitogen-activated protein kinase kinase kinase 20. Briefly: Binding affinity to partial length human ZAK expressed in Escherichia coli BL21 by active-site-dependent competition assay. In short, it runs like this:
(§2)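 Active-site-dependent competition binding (KINOMEscan) run by an outside service across a panel of 468 kinases (403 nonmutated, 65 mutated); reported as binding constant Kd.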
Target sequence in this assay (Q9NYL2 whole entry): as above

In a further data set the target is Aurora kinase B (Homo sapiens, UniProt Q96GD4). Briefly: Binding affinity to partial length human AURKB expressed in HEK293 cells by active-site-dependent competition assay. It counts as cell-based. In short, it runs like this:
as §2

In data set [6] the target is T2, Serine/threonine-protein kinase B-raf (Homo sapiens, UniProt P15056, V600E). Briefly: Binding affinity to partial length human BRAF V600E mutant expressed in HEK293 cells by active-site-dependent competition assay. It is filed as cell-based. The procedure, abridged:
as §2

The target in data set [7] is T3, Tyrosine-protein kinase FRK (Homo sapiens, UniProt P42685). In words: Binding affinity to partial length human FRK expressed in Escherichia coli BL21 by active-site-dependent competition assay. In short, it runs like this:
as §2

Data set [8] has as its target T4, Mast/stem cell growth factor receptor Kit (Homo sapiens, UniProt P10721). In words: Binding affinity to partial length human KIT expressed in Escherichia coli BL21 by active-site-dependent competition assay. The procedure, abridged:
as §2

Data set [9] concerns the target Serine/threonine-protein kinase SIK1 (Homo sapiens, UniProt P57059). In words: Binding affinity to partial length human SIK expressed in Escherichia coli BL21 by active-site-dependent competition assay. In short, it runs like this: as §2
Data set [10] addresses Tyrosine-protein kinase Srms (Homo sapiens, UniProt Q9H3Y6). In words: Binding affinity to partial length human SRMS expressed in HEK293 cells by active-site-dependent competition assay. It is filed as cell-based. In short, it runs like this:
as §2

Data set [11] deals with T1, Mitogen-activated protein kinase kinase kinase 20. Briefly: Inhibition of partial length human ZAK expressed in Escherichia coli BL21 assessed as remaining activity at 1 uM after 1 hr by KINOMEscan method. In short, it runs like this: (§3)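 Active-site-dependent competition binding screen run by an outside provider across a 468-kinase panel (403 nonmutated, 65 mutated kinases).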

The test system of data set [12] is Serine/threonine-protein kinase B-raf (Homo sapiens), P15056 [V600E]. Briefly: Inhibition of partial length human BRAF V600E mutant expressed in HEK293 cells assessed as remaining activity at 1 uM after 1 hr by KINOMEscan method. It counts as cell-based. In short, it runs like this: as §3
In data set [13] the target is T3, Tyrosine-protein kinase FRK. Briefly: Inhibition of partial length human FRK expressed in Escherichia coli BL21 assessed as remaining activity at 1 uM after 1 hr by KINOMEscan method. The procedure, abridged: as §3
Data set [14] concerns the target T4, Mast/stem cell growth factor receptor Kit. Briefly: Inhibition of partial length human KIT expressed in Escherichia coli BL21 assessed as remaining activity at 1 uM after 1 hr by KINOMEscan method. The procedure, abridged: as §3
The test system of data set [15] is Mast/stem cell growth factor receptor Kit (Homo sapiens), P10721 [V559D]. Briefly: Inhibition of partial length human KIT V559D mutant expressed in Escherichia coli BL21 assessed as remaining activity at 1 uM after 1 hr by KINOMEscan method. In short, it runs like this:
as §3

Data set [16] is described as follows: Protein binding in mouse plasma at 1 uM after 4 hrs by equilibrium dialysis method. It counts as ADME, cell-free. The following applies: read-out: PPB (converted).
The species entered for data set [17] is Rattus norvegicus. In words: Inhibition of ZAK in Ang-2-induced rat H9c2 cells assessed as downregulation of BNP levels by Western blot analysis.
The species named for data set [18] is Rattus norvegicus. In words: Inhibition of ZAK in Ang-2-induced rat H9c2 cells assessed as decrease in p38 phosphorylation by Western blot analysis.
Data set [19] deals with Rattus norvegicus. In words: Inhibition of myocardial hypertrophy in spontaneous hypertensive WKY rat model assessed as decrease in left ventricular mass at systole at 10 to 20 mg/kg, po administered for 4 continuous weeks relative to control. It is filed as functional. The procedure, abridged:
(§4)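 Spontaneously hypertensive rats randomized into 3 groups given oral 0, 10 or 20 mg/kg/day for 4 continuous weeks; normotensive Wistar-Kyoto rats as reference; n = 6 per group. After sacrifice, left ventricles were collected to measure mass at diastole and systole; heart sections stained with hematoxylin and eosin for cardiomyocyte arrangement.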

The test system of data set [20] is Rattus norvegicus. In words: Inhibition of myocardial hypertrophy in po dosed spontaneous hypertensive WKY rat model assessed as restoration of cardiomyocyte disarrangement to normal phenomena administered for 4 continuous weeks by Hematoxylin and eosin staining-based light microscopic method. It is filed as functional, organism-based. In short, it runs like this: as §4

Data set [21] has as its system Rattus norvegicus. Briefly: Inhibition of myocardial hypertrophy in po dosed spontaneous hypertensive WKY rat model assessed as downregulation of BNP levels administered for 4 continuous weeks by Western blot method. It counts as functional, organism-based. The procedure, abridged:
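Spontaneously hypertensive rats given oral 0, 10 or 20 mg/kg/day for 4 continuous weeks alongside normotensive Wistar-Kyoto controls; left ventricles harvested after sacrifice for Western blot analysis.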

Data set [22] deals with T2, Serine/threonine-protein kinase B-raf. Briefly: Inhibition of partial length human BRAF V600E mutant expressed in HEK293 cells using Ser/Thr3 as substrate after 1 hr by FRET-based Z'-Lyte assay. In short, it runs like this:
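Z'-Lyte FRET assay with Ser/Thr3 peptide in kinase buffer; the final reaction held 0.002 ng B-Raf for wild type. Incubated 1 h at room temperature, then 1 h development to cleave nonphosphorylated peptide, then stop reagent. Controls: phosphopeptide for 100% phosphorylation, buffer instead of ATP for 100% inhibition, DMSO vehicle for 0% inhibition. Means of 3 independent experiments.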

The text below walks through data of ChEMBL document CHEMBL4052661, “Structure Based Design of N-(3-((1H-Pyrazolo[3,4-b]pyridin-5-yl)ethynyl)benzenesulfonamides as Selective Leucine-Zipper and Sterile-α Motif Kinase (ZAK) Inhibitors” (J Med Chem, 2017).

T4 sequence (P10721 whole entry): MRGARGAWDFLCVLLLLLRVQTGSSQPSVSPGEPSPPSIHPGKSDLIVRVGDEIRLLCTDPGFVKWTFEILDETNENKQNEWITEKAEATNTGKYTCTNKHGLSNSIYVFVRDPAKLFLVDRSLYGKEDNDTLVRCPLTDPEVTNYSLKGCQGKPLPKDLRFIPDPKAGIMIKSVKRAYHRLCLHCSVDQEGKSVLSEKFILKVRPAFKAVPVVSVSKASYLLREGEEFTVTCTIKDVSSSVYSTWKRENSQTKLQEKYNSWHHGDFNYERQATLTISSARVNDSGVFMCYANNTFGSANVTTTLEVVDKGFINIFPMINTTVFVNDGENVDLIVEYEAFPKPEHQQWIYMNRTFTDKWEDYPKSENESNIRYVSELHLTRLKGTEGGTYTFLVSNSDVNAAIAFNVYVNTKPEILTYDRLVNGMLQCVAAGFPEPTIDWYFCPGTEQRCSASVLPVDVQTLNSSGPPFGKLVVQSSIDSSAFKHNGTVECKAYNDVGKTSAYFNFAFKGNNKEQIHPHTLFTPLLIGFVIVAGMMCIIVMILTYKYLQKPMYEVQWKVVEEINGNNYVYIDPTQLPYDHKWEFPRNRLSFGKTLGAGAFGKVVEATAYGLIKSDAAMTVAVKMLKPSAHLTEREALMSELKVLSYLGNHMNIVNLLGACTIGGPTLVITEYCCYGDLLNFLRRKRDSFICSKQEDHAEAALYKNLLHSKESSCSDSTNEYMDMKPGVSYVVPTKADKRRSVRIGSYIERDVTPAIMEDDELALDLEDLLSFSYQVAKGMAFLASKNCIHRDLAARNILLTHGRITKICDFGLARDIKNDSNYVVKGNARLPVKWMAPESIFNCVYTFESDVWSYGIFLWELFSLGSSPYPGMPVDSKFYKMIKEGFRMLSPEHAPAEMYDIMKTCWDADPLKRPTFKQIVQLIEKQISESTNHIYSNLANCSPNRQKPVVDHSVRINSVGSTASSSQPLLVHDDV
T3 sequence (P42685 whole entry): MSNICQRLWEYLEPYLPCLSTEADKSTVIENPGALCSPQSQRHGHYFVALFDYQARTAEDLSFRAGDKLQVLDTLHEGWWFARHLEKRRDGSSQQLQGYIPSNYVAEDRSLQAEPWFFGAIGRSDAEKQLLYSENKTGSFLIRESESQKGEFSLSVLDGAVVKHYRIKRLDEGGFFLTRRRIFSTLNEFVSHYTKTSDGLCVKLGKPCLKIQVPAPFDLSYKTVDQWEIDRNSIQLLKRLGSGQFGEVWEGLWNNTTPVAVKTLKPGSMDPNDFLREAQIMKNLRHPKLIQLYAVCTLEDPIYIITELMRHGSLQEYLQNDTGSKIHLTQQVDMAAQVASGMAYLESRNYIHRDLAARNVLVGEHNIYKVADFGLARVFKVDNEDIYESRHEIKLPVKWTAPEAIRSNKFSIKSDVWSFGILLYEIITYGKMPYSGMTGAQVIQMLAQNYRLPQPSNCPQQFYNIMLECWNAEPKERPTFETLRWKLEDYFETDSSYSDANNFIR
T2 sequence (P15056 2-766 V600E limits assumed): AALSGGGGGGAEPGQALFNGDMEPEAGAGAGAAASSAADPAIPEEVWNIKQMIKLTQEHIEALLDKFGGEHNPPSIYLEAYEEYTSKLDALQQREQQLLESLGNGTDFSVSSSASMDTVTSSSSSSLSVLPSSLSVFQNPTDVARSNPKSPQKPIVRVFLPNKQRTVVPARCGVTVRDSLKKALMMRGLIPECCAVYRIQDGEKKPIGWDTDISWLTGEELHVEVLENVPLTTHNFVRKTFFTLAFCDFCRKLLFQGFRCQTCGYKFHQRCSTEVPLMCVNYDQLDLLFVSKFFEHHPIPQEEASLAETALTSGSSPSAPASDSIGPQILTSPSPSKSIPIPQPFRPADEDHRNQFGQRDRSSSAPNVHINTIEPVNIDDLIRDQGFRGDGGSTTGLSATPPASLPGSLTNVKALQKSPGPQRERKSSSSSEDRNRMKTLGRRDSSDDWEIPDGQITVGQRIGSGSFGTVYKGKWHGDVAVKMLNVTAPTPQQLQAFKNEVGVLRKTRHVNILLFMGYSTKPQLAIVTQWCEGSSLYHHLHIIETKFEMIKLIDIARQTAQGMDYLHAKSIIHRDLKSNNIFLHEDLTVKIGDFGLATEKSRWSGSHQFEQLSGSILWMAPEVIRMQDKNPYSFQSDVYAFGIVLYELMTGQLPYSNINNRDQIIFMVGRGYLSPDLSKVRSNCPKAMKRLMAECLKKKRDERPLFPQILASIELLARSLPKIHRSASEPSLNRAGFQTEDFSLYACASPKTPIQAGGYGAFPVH
Chain of Aurora kinase B (Q96GD4 whole entry): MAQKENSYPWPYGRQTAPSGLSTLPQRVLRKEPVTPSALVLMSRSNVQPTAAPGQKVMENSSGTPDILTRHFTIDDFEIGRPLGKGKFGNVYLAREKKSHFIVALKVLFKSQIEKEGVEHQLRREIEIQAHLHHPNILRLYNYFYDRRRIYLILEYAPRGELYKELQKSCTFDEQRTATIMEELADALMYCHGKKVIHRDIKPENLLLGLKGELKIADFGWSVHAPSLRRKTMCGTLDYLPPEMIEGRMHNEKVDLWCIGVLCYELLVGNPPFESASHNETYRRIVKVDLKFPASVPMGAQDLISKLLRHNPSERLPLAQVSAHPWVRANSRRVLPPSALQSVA
Chain of Tyrosine-protein kinase Srms (Q9H3Y6 whole entry): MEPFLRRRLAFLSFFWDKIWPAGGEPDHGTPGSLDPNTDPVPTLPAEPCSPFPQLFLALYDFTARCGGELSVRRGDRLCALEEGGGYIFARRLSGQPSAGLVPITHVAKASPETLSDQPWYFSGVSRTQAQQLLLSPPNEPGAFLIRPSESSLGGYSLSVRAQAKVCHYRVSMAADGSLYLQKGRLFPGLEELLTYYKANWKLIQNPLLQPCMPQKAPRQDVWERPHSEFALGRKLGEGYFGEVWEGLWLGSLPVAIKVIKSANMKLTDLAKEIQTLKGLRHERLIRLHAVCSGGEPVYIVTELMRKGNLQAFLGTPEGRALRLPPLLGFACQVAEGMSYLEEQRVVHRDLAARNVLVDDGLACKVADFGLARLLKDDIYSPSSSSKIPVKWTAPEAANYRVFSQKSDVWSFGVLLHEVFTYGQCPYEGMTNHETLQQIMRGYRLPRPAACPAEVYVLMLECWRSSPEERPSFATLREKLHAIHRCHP
Chain of Serine/threonine-protein kinase B-raf (Homo sapiens), P15056 [V600E] (P15056 whole entry V600E): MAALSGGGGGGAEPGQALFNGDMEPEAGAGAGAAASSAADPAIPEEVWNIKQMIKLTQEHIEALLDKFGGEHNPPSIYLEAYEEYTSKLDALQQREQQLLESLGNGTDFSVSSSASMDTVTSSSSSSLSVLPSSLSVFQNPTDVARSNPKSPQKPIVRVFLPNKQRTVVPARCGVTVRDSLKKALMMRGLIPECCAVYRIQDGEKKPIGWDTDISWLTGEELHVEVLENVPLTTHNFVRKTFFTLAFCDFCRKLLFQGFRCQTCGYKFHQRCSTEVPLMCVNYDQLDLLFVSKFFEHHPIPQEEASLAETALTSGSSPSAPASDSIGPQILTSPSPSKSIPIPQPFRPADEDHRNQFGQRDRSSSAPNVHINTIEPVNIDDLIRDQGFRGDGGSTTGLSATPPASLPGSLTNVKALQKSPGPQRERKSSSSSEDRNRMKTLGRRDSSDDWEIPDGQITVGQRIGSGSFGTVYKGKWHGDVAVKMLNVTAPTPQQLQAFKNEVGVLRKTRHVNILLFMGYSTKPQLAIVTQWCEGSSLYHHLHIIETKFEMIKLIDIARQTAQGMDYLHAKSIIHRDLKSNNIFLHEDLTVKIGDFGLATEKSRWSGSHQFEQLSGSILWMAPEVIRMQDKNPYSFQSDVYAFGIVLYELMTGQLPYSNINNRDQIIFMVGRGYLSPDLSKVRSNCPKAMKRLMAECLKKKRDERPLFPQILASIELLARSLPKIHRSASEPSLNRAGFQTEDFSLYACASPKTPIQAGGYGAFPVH
Chain of Serine/threonine-protein kinase B-raf (Homo sapiens, UniProt P15056) (P15056 whole entry): as the sequence (P15056 whole entry V600E) above, with E600V counted along it
Chain of Mast/stem cell growth factor receptor Kit (Homo sapiens), P10721 [V559D] (P10721 whole entry V559D): as the sequence (P10721 whole entry) above, with V559D counted along it

Consider `COc1n[nH]c2ncc(C#Cc3c(F)ccc(NS(=O)(=O)c4cccc(C#N)c4)c3F)cc12`, for which, in the data set on Rattus norvegicus [1], the AUC worked out at 253794 µg/L/h. The half-life in [2] is 34.6 h. Also, the 50% inhibitory concentration (IC50) in [3] was 3.3 nM; in [4] it was above 1000 nM; in data set [22], above 10000 nM. Besides, the equilibrium dissociation constant (Kd) in data set [5] was found to be 2.7 nM; at Aurora kinase B, 64 nM; in data set [6], 50 nM; in [7], 22 nM; in [8], 460 nM; in [9], 45 nM. This compound also had a dissociation constant (Kd) in data set [10] of 64 nM. Besides, the Activity came out at 3% in [11]; 9.9% in [12]; 1.9% in data set [13]; 6.2% in data set [14]; 2.9% in data set [15]. Moreover, the fraction unbound at 4 h, 1 µM in data set [16] was 0.002. Also, the inhibition entry in the data set filed under Rattus norvegicus [17], in the data set filed under Rattus norvegicus [18], in the data set with Rattus norvegicus [20] and with Rattus norvegicus [21] was “Dose-dependent effect” each time. The “inhibition (INH)” value with Rattus norvegicus [19] is reported as 3 - 8%.
